Read-outs that look alike come from different tables or passages of the source. Ends that are not written are not given here. * marks the point of attachment. 5FAM = O=C1OC2(c3ccc(O)cc3Oc3cc(O)ccc32)c2ccc(C(=O)*)cc21
What was measured:
[1] = biological target: T1, GGTase-I (Rattus norvegicus, UniProt P53610+Q04631); experiment: Peptide prenylation assay; type: biochemical; conditions: GGTase-I 10 nM; for effect on GGTase-I activity with peptide substrate: 5 μM SmgGDS, dansyl-GCLVL, saturating GGPP (10 μM)
T1 sequence (P53610 whole entry, one chain of several): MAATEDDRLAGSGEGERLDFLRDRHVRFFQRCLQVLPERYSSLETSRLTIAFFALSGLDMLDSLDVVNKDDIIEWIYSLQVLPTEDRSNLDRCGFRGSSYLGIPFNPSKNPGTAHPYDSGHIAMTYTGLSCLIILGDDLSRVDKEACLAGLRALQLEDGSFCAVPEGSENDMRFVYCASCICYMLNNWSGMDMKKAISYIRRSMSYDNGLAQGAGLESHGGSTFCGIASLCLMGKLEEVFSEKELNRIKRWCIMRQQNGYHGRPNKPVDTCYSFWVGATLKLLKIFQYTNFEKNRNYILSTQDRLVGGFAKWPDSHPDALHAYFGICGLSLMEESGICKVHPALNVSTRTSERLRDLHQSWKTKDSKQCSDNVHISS
In short: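 GGTase-I (10 nM) and 10 μM GGPP were incubated at 30°C with varied dansyl-GCLVL (RhoA CaaX peptide), with or without SmgGDS (5 μM final) or GDP/GTP (30 μM final). Prenylation-dependent fluorescence (ex 340/em 520 nm) was read every 40 s for 2 h. Initial slopes were converted to velocity, and kcat and KM came from Michaelis-Menten fits of V/E.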

[2] = tested on: GGTase-I; conditions: cited from earlier work
[3] = biological target: RhoA; conditions: read-out: Kd of RhoA for GTPγS; with Mg^2+; cited from earlier work
[4] = tested on: SmgGDS; conditions: cells, cited from earlier work
[5] = biological target: geranylgeranylated RhoA 13mer peptide (human); experiment: fluorescence polarisation
[6] = biological target: RhoA 13mer (5-fam-…) (human); experiment: fluorescence polarisation
[7] = tested on: RhoA; experiment: Radiolabel prenylation assay of RhoA with SmgGDS-607; type: biochemical, human
[8] = biological target: T1, GGTase-I; experiment: Radiolabel prenylation assay: GGTase-I-catalyzed geranylgeranylation of RhoA; type: biochemical; conditions: for effect of nucleotide on initial rate of RhoA geranylgeranylation / effect of nucleotide on endpoint level of incorporated isoprenoid: 25 μM GTP or GDP, RhoA 1.3 μM, GGTase-I 5 nM, without SmgGDS; for effect of nucleotide on initial rate of RhoA geranylgeranylation: 3H-GGPP 9 μM; for effect of nucleotide on endpoint level of incorporated isoprenoid: incubation 2 hr
[9] = tested on: FTase; conditions: addition of GDP or GTPγS; cited from earlier work
[10] = tested on: SmgGDS-607; conditions: non-farnesylated versus farnesylated RhoA; cited from earlier work
[11] = biological target: FTase; conditions: FTase binding; cited from earlier work
[12] = biological target: biotinylated SmgGDS-607 (human) (UniProt P52306); experiment: BLI
[13] = biological target: biotinylated SmgGDS-607 (human) (UniProt P52306); experiment: BLI; remark: listed apart in the source
[14] = biological target: RhoA CaaX only peptide (5fam-GCLVL) (human); experiment: fluorescence polarisation
[15] = biological target: RhoA (human); experiment: inhibition of radiolabel prenylation
[16] = biological target: T2, SmgGDS-558 (human, UniProt P52306-2 1-558); experiment: fluorescence polarisation
T2 sequence (looked up): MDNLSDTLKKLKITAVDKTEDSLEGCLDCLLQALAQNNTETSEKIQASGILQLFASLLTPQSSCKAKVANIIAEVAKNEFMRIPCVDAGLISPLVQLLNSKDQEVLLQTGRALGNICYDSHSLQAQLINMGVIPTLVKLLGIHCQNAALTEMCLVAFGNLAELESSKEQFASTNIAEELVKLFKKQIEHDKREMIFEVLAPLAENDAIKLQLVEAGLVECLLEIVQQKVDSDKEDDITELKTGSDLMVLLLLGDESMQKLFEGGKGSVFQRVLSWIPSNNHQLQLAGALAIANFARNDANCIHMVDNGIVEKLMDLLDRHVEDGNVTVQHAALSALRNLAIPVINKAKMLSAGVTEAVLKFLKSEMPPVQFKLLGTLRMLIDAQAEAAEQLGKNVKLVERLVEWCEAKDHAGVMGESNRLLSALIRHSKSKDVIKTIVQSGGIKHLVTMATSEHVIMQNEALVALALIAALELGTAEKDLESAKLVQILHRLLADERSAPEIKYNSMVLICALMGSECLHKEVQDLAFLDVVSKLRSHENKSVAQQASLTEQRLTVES

[17] = Buffer (no additive), GGPP 10 μM, 30°C, fluorescence

## dansyl-GCLVL [dansyl GCLVL]
[1]; [17]
  Km: 1.9 ± 0.8 µM
  kcat: 0.046 ± 0.009 s⁻¹

## dansyl-GCVLL
[2]; peptide substrate dansyl-GCVLL
  kcat: 0.051 s⁻¹

## Nc1nc2c(ncn2[C@@H]2O[C@H](COP(=O)(O)OP(=O)(O)OP(O)(O)=S)[C@@H](O)[C@H]2O)c(=O)[nH]1 [GTPγS]
[3]
  Kd: 160 nM

## RhoA T19N: dominant negative mutant of RhoA, predominantly nucleotide-free in cells
[4]; versus wildtype RhoA
  co-immunoprecipitation of SmgGDS-607: co-immunoprecipitates greater amounts of SmgGDS-607 than wildtype RhoA

## SmgGDS-607 (from UniProt P52306-1 1-607) (natural protein)
[5]
  Kd: > 16000 nM
[6]
  Kd: 1900 nM

## Nc1nc2c(ncn2[C@@H]2O[C@H](COP(=O)(O)OP(=O)(O)OP(=O)(O)O)[C@@H](O)[C@H]2O)c(=O)[nH]1 [GTP]
[7]; 5 μM SmgGDS-607, versus level in absence of SmgGDS-607, RhoA 3 μM
  restoration of RhoA geranylgeranylation at saturating GTP: do not restore RhoA geranylgeranylation to the level observed in the absence of SmgGDS-607
[7]; in the presence of 5 μM SmgGDS-607, RhoA 3 μM, GGTase-I 10 nM, 3H-GGPP 1.8 μM, 4 min
  concentration of GTP required to reach saturating RhoA geranylgeranylation: ~ 3 μM
[8]
  effect of nucleotide on initial rate of RhoA geranylgeranylation: No difference was observed
  effect of nucleotide on endpoint level of incorporated isoprenoid: no significant difference

## CC(C)=CCC/C(C)=C/CC/C(C)=C/CC/C(C)=C/COP(=O)(O)OP(=O)(O)O [GGPP, geranylgeranyl pyrophosphate]
[2]; GGTase-I KM for GGPP
  Km: 0.003 µM

## Nc1nc2c(ncn2[C@@H]2O[C@H](COP(=O)(O)OP(=O)(O)O)[C@@H](O)[C@H]2O)c(=O)[nH]1 [GDP]
[9]
  FTase activity for farnesylation of H-Ras: unaffected
[8]; 20 μM GDP without SmgGDS-607, RhoA 3 μM, GGTase-I 10 nM, 3H-GGPP 1.8 μM, 4 min
  effect of GDP on GGTase-I activity for RhoA: does not affect GGTase-I activity for RhoA
[8]
  effect of nucleotide on initial rate of RhoA geranylgeranylation: No difference was observed
  effect of nucleotide on endpoint level of incorporated isoprenoid: no significant difference

## non-farnesylated RhoA: non-farnesylated RhoA of the recent structural study
[10]
  affinity for SmgGDS-607: had higher affinity for SmgGDS-607 than farnesylated RhoA

## GCVLS
[11]
  Kd: 58 nM

## RhoA (natural protein)
[12]
  Kd: 249 nM
[13]
  Kd: 77 nM

## protein geranylgeranyltransferase I (from UniProt Q04631 1-377) (complex)
[14]
  Kd: 2200 nM
[6]
  Kd: 56 nM

## RhoA G14V: constitutively active mutant, predominantly bound to GTP
[4]
  co-immunoprecipitation of SmgGDS: did not co-immunoprecipitate detectable amounts of SmgGDS

B1: SmgGDS-558: human SmgGDS 558-amino acid splice variant with 12 armadillo repeats (UniProt P52306–2) (protein)
chain: T2 sequence (looked up)
modifications: left off: His6-tev, end not stated, state not stated
[1]
  effect on GGTase-I activity with peptide substrate: not significantly altered

B2: SmgGDS-607 (natural protein)
chain: MDNLSDTLKKLKITAVDKTEDSLEGCLDCLLQALAQNNTETSEKIQASGILQLFASLLTPQSSCKAKVANIIAEVAKNEFMRIPCVDAGLISPLVQLLNSKDQEVLLQTGRALGNICYDSHEGRSAVDQAGGAQIVIDHLRSLCSITDPANEKLLTVFCGMLMNYSNENDSLQAQLINMGVIPTLVKLLGIHCQNAALTEMCLVAFGNLAELESSKEQFASTNIAEELVKLFKKQIEHDKREMIFEVLAPLAENDAIKLQLVEAGLVECLLEIVQQKVDSDKEDDITELKTGSDLMVLLLLGDESMQKLFEGGKGSVFQRVLSWIPSNNHQLQLAGALAIANFARNDANCIHMVDNGIVEKLMDLLDRHVEDGNVTVQHAALSALRNLAIPVINKAKMLSAGVTEAVLKFLKSEMPPVQFKLLGTLRMLIDAQAEAAEQLGKNVKLVERLVEWCEAKDHAGVMGESNRLLSALIRHSKSKDVIKTIVQSGGIKHLVTMATSEHVIMQNEALVALALIAALELGTAEKDLESAKLVQILHRLLADERSAPEIKYNSMVLICALMGSECLHKEVQDLAFLDVVSKLRSHENKSVAQQASLTEQRLTVES
[15]
  Ki: 85 nM

B3: SmgGDS-607: human SmgGDS 607-amino acid splice variant with one additional armadillo repeat (UniProt P52306–1) (protein)
chain: B2 chain
modifications: left off: His6-tev, end not stated, state not stated
[7]; in vitro radiolabel incorporation assay
  inhibition of RhoA prenylation catalyzed by GGTase-I (overall statement): completely inhibits RhoA prenylation
[1]
  effect on GGTase-I activity with peptide substrate: not significantly altered

## 5FAM-GCLVL [RhoA CaaX only peptide (5fam-GCLVL)]
[16]
  Kd: > 40000 nM
